# Columns and labels:
# Type in all cases: functional
# Escherichia coli [1] = assay: Antibacterial activity against Escherichia coli 10-1 after 18 hrs by two fold serial dilution method; details: 10-1, 18 h
# In short: (§1)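 Agar two-fold serial dilution in melted Mueller-Hinton agar, final concentrations 128 down to 0.008 μg/mL. Plates inoculated with 10⁴ cfu and incubated at 35 °C for 18 h. MIC taken as the lowest concentration giving no visible growth on the plate.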
# Escherichia coli [2] = assay: Antibacterial activity against Escherichia coli 10-2 after 18 hrs by two fold serial dilution method; details: 10-2, 18 h; in short: as §1
# Escherichia coli [3] = assay: Antibacterial activity against Escherichia coli 10-3 after 18 hrs by two fold serial dilution method; details: 10-3, 18 h; in short: as §1
# Klebsiella pneumoniae [4] = assay: Antibacterial activity against Klebsiella pneumoniae 09-2 after 18 hrs by two fold serial dilution method; details: 09-2, 18 h; in short: as §1
# Klebsiella pneumoniae [5] = assay: Antibacterial activity against Klebsiella pneumoniae 10-1 after 18 hrs by two fold serial dilution method; details: 10-1, 18 h; in short: as §1
# Klebsiella pneumoniae [6] = assay: Antibacterial activity against Klebsiella pneumoniae 10-3 after 18 hrs by two fold serial dilution method; details: 10-3, 18 h; in short: as §1
# Pseudomonas aeruginosa [7] = assay: Antibacterial activity against Pseudomonas aeruginosa ATCC 27853 after 18 hrs by two fold serial dilution method; details: ATCC 27853, 18 h; in short: as §1
# Pseudomonas aeruginosa [8] = assay: Antibacterial activity against Pseudomonas aeruginosa 10-1 after 18 hrs by two fold serial dilution method; details: 10-1, 18 h; in short: as §1
# Pseudomonas aeruginosa [9] = assay: Antibacterial activity against Pseudomonas aeruginosa 10-2 after 18 hrs by two fold serial dilution method; details: 10-2, 18 h; in short: as §1
# Pseudomonas aeruginosa [10] = assay: Antibacterial activity against Pseudomonas aeruginosa 10-3 after 18 hrs by two fold serial dilution method; details: 10-3, 18 h; in short: as §1
# Enterococcus faecium [11] = assay: Antibacterial activity against Enterococcus faecium 09-1 after 18 hrs by two fold serial dilution method; details: 09-1, 18 h; in short: as §1
# Staphylococcus aureus [12] = assay: Antibacterial activity against Staphylococcus aureus ATCC 25923 after 18 hrs by two fold serial dilution method; details: ATCC 25923, 18 h; in short: as §1
# Staphylococcus aureus [13] = assay: Antibacterial activity against methicillin-resistant Staphylococcus aureus 10-1 after 18 hrs by two fold serial dilution method; details: 10-1, 18 h
# In short: (§2)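 Agar two-fold serial dilution in melted Mueller-Hinton agar, 128 to 0.008 μg/mL. Plates inoculated with 10⁴ cfu, incubated 35 °C for 18 h. MIC taken as lowest concentration giving no visible growth on the plate.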
# Staphylococcus aureus [14] = assay: Antibacterial activity against methicillin-resistant Staphylococcus aureus 10-2 after 18 hrs by two fold serial dilution method; details: 10-2, 18 h; in short: as §2
# Staphylococcus aureus [15] = assay: Antibacterial activity against methicillin-resistant Staphylococcus aureus 10-3 after 18 hrs by two fold serial dilution method; details: 10-3, 18 h; in short: as §2
# Staphylococcus aureus [16] = assay: Antibacterial activity against methicillin-resistant Staphylococcus aureus 10-4 after 18 hrs by two fold serial dilution method; details: 10-4, 18 h; in short: as §2
# Staphylococcus aureus [17] = assay: Antibacterial activity against methicillin-sensitive Staphylococcus aureus 10-1 after 18 hrs by two fold serial dilution method; details: 10-1, 18 h; in short: as §1
# Staphylococcus aureus [18] = assay: Antibacterial activity against methicillin-sensitive Staphylococcus aureus 10-2 after 18 hrs by two fold serial dilution method; details: 10-2, 18 h; in short: as §1
# Staphylococcus aureus [19] = assay: Antibacterial activity against methicillin-sensitive Staphylococcus aureus 10-3 after 18 hrs by two fold serial dilution method; details: 10-3, 18 h; in short: as §1
# Staphylococcus aureus [20] = assay: Antibacterial activity against methicillin-sensitive Staphylococcus aureus 10-4 after 18 hrs by two fold serial dilution method; details: 10-4, 18 h; in short: as §1
# Staphylococcus aureus [21] = assay: Antibacterial activity against methicillin-sensitive Staphylococcus aureus 10-5 after 18 hrs by two fold serial dilution method; details: 10-5, 18 h; in short: as §1
# Staphylococcus aureus [22] = assay: Antibacterial activity against methicillin-sensitive Staphylococcus aureus 10-6 after 18 hrs by two fold serial dilution method; details: 10-6, 18 h; in short: as §1
# [23] = test system: Staphylococcus epidermidis; assay: Antibacterial activity against methicillin-resistant Staphylococcus epidermidis 10-1 after 18 hrs by two fold serial dilution method; details: 10-1, 18 h; in short: as §2
# [24] = test system: Staphylococcus epidermidis; assay: Antibacterial activity against methicillin-resistant Staphylococcus epidermidis 10-2 after 18 hrs by two fold serial dilution method; details: 10-2, 18 h; in short: as §2
# [25] = test system: Staphylococcus epidermidis; assay: Antibacterial activity against methicillin-sensitive Staphylococcus epidermidis 10-1 after 18 hrs by two fold serial dilution method; details: 10-1, 18 h; in short: as §1
# [26] = test system: Staphylococcus epidermidis; assay: Antibacterial activity against methicillin-sensitive Staphylococcus epidermidis 10-2 after 18 hrs by two fold serial dilution method; details: 10-2, 18 h; in short: as §1
# Streptococcus pneumoniae = assay: Antibacterial activity against Streptococcus pneumoniae 10-1 after 18 hrs by two fold serial dilution method; details: 10-1, 18 h; in short: as §1
# Enterococcus faecium [27] = assay: Antibacterial activity against Enterococcus faecium 09-2 after 18 hrs by two fold serial dilution method; details: 09-2, 18 h; in short: as §1
# Enterococcus faecium [28] = assay: Antibacterial activity against Enterococcus faecium 09-3 after 18 hrs by two fold serial dilution method; details: 09-3, 18 h; in short: as §1
# Enterococcus faecium [29] = assay: Antibacterial activity against Enterococcus faecium 09-4 after 18 hrs by two fold serial dilution method; details: 09-4, 18 h; in short: as §1
# Enterococcus faecium [30] = assay: Antibacterial activity against Enterococcus faecium 09-5 after 18 hrs by two fold serial dilution method; details: 09-5, 18 h; in short: as §1
# Enterococcus faecium [31] = assay: Antibacterial activity against Enterococcus faecium 09-6 after 18 hrs by two fold serial dilution method; details: 09-6, 18 h; in short: as §1
# Enterococcus faecalis [32] = assay: Antibacterial activity against Enterococcus faecalis 09-1 after 18 hrs by two fold serial dilution method; details: 09-1, 18 h; in short: as §1
# Enterococcus faecalis [33] = assay: Antibacterial activity against Enterococcus faecalis 09-2 after 18 hrs by two fold serial dilution method; details: 09-2, 18 h; in short: as §1
# Escherichia coli [34] = assay: Antibacterial activity against Escherichia coli ATCC 25922 after 18 hrs by two fold serial dilution method; details: ATCC 25922, 18 h; in short: as §1
# Escherichia coli [35] = assay: Antibacterial activity against Escherichia coli 09-1 after 18 hrs by two fold serial dilution method; details: 09-1, 18 h; in short: as §1
# Escherichia coli [36] = assay: Antibacterial activity against Escherichia coli 09-2 after 18 hrs by two fold serial dilution method; details: 09-2, 18 h; in short: as §1
# Escherichia coli [37] = assay: Antibacterial activity against Escherichia coli 09-3 after 18 hrs by two fold serial dilution method; details: 09-3, 18 h; in short: as §1
smiles,measurement,setting,value
CC1(CN)CN(c2ccc3c(=O)c(C(=O)O)cn(C4CC4)c3n2)C/C1=N\OCF (racemic),MIC,Escherichia coli [1],> 128 µg/mL
same,MIC,Escherichia coli [2],1 µg/mL
same,MIC,Escherichia coli [3],128 µg/mL
same,MIC,Klebsiella pneumoniae [4],> 128 µg/mL
same,MIC,Klebsiella pneumoniae [5],0.25 µg/mL
same,MIC,Klebsiella pneumoniae [6],2 µg/mL
same,MIC,Pseudomonas aeruginosa [7],1 µg/mL
same,MIC,Pseudomonas aeruginosa [8],0.5 µg/mL
same,MIC,Pseudomonas aeruginosa [9],64 µg/mL
same,MIC,Pseudomonas aeruginosa [10],8 µg/mL
same,MIC,Enterococcus faecium [11],32 µg/mL
same,MIC,Staphylococcus aureus [12],0.03 µg/mL
same,MIC,Staphylococcus aureus [13],128 µg/mL
same,MIC,Staphylococcus aureus [14],8 µg/mL
same,MIC,Staphylococcus aureus [15],128 µg/mL
same,MIC,Staphylococcus aureus [16],128 µg/mL
same,MIC,Staphylococcus aureus [17],0.5 µg/mL
same,MIC,Staphylococcus aureus [18],32 µg/mL
same,MIC,Staphylococcus aureus [19],0.015 µg/mL
same,MIC,Staphylococcus aureus [20],0.015 µg/mL
same,MIC,Staphylococcus aureus [21],0.03 µg/mL
same,MIC,Staphylococcus aureus [22],0.03 µg/mL
same,MIC,[23],4 µg/mL
same,MIC,[24],8 µg/mL
same,MIC,[25],4 µg/mL
same,MIC,[26],64 µg/mL
same,MIC,Streptococcus pneumoniae,0.015 µg/mL
same,MIC,Enterococcus faecium [27],32 µg/mL
same,MIC,Enterococcus faecium [28],2 µg/mL
same,MIC,Enterococcus faecium [29],0.5 µg/mL
same,MIC,Enterococcus faecium [30],32 µg/mL
same,MIC,Enterococcus faecium [31],0.5 µg/mL
same,MIC,Enterococcus faecalis [32],32 µg/mL
same,MIC,Enterococcus faecalis [33],0.015 µg/mL
same,MIC,Escherichia coli [34],0.015 µg/mL
same,MIC,Escherichia coli [35],> 128 µg/mL
same,MIC,Escherichia coli [36],> 128 µg/mL
same,MIC,Escherichia coli [37],> 128 µg/mL
